Assay results: ChEMBL document CHEMBL1129936, “Water soluble furoxan derivatives as NO prodrugs” (J Med Chem, 1997)
One block for each compound: values may come before it.

Assays:
[1] = Nitric oxide released from prodrug in the absence of cysteine
Method in brief: (§1)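 Compound at 10^-4 M final in pH 7.4 buffered water, no thiol, held at 37 °C for 1 h or 24 h. Nitrite was measured by Griess reagent: 10 min at room temperature, absorbance at 540 nm, sodium nitrite standards 10-80 nmol/mL. Reported as percent NO2- (mol/mol) ± SEM.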

Rattus norvegicus [2] = species: Rattus norvegicus; test: Relaxation of endothelium […] strips of rat aorta precontracted with noradrenaline in presence of 10 uM HbO2; format: functional
Method in brief: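 Rat aortic strips in Krebs at 37 °C (95% O2-5% CO2, pH 7.4), precontracted with 1 µM noradrenaline and exposed to oxyhemoglobin 10 µM for at least 10 min before the vasodilator was added. Oxyhemoglobin came from bovine hemoglobin reduced with excess sodium dithionite at 4 °C. Relaxation concentration-response curves gave EC50.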

Rattus norvegicus [3] = species: Rattus norvegicus; test: Relaxation of endothelium […] strips of rat aorta precontracted with noradrenaline; format: functional
Method in brief: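 Rat aortic strips in Krebs solution at 37 °C, gassed 95% O2-5% CO2 (pH 7.4), equilibrated 1 h, then contracted with noradrenaline 1 µM (submaximal). Cumulative concentration-response curves for relaxation gave EC50.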

[4] = Nitric oxide released from prodrug in the presence of cysteine
Method in brief: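 Compound at 10^-4 M final was incubated 1 h at 37 °C, pH 7.4, with a 50-fold molar excess of cysteine (1:50). Nitrite was read by the Griess reaction at 540 nm after 10 min at room temperature against nitrite standards (10-80 nmol/mL). Given as percent NO2- (mol/mol) ± SEM.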

[5] = Nitric oxide releasing capability in the absence of cysteine after 24 hr; method in brief: as §1

Compound: O=[N+]([O-])OCC(CO[N+](=O)[O-])O[N+](=O)[O-] [NITROGLYCERIN]
% NO2- [1]: 0 M/M
EC50 (Rattus norvegicus [3]; Rattus norvegicus, Aorta): 0.0224 µM
% NO2- [4]: 45 M/M

Compound: NCCSc1c(-c2ccccc2)no[n+]1[O-]
% NO2- [1]: 4.5 M/M
EC50 (Rattus norvegicus [2]; Rattus norvegicus, Aorta): 15 µM
% NO2- [5]: 56 M/M
EC50 (Rattus norvegicus [3]; Rattus norvegicus, Aorta): 3.48 µM
% NO2- [4]: 37.9 M/M

Compound: NCCOc1no[n+]([O-])c1S(=O)(=O)c1ccccc1
% NO2- [1]: 0 M/M
EC50 (Rattus norvegicus [2]; Rattus norvegicus, Aorta): 0.046 µM
EC50 (Rattus norvegicus [3]; Rattus norvegicus, Aorta): 0.013 µM
% NO2- [4]: 19.7 M/M

Compound: CN(C)CCOc1no[n+]([O-])c1S(=O)(=O)c1ccccc1
% NO2- [1]: 0 M/M
EC50 (Rattus norvegicus [2]; Rattus norvegicus, Aorta): 0.048 µM
EC50 (Rattus norvegicus [3]; Rattus norvegicus, Aorta): 0.0041 µM
% NO2- [4]: 58.9 M/M

Compound: NCCSc1no[n+]([O-])c1-c1ccccc1
% NO2- [1]: 0 M/M
EC50 (Rattus norvegicus [2]; Rattus norvegicus, Aorta): 78 µM
EC50 (Rattus norvegicus [3]; Rattus norvegicus, Aorta): 15.2 µM
% NO2- [4]: 2.8 M/M

Compound: CN(C)CCCOc1no[n+]([O-])c1S(=O)(=O)c1ccccc1
% NO2- [1]: 0 M/M
EC50 (Rattus norvegicus [2]; Rattus norvegicus, Aorta): 0.13 µM
EC50 (Rattus norvegicus [3]; Rattus norvegicus, Aorta): 0.03 µM
% NO2- [4]: 20.2 M/M

Compound: CN(C)CCCOc1c(-c2ccccc2)no[n+]1[O-]
% NO2- [1]: 0 M/M
EC50 (Rattus norvegicus [2]; Rattus norvegicus, Aorta): 3.63 µM
EC50 (Rattus norvegicus [3]; Rattus norvegicus, Aorta): 1.03 µM
% NO2- [4]: 91.1 M/M

Now from value to compound:

% NO2- [1]: 0 M/M
EC50 (Rattus norvegicus [2]; Rattus norvegicus, Aorta): 0.43 µM
EC50 (Rattus norvegicus [3]; Rattus norvegicus, Aorta): 0.101 µM
% NO2- [4]: 8.8 M/M
Compound: CN(C)CCS(=O)(=O)c1no[n+]([O-])c1-c1ccccc1

% NO2- [1]: 1.5 M/M
% NO2- [4]: 58 M/M
Compound: SODIUM NITROPRUSSIDE [listing 1 of 2 here]

EC50 (Rattus norvegicus [2]): 0.0481 µM
EC50 (Rattus norvegicus [3]): 0.0215 µM
Compound: SODIUM NITROPRUSSIDE [listing 2 of 2 here]

% NO2- [1]: 95.3 M/M
EC50 (Rattus norvegicus [2]; Rattus norvegicus, Aorta): 0.33 µM
% NO2- [5]: 100 M/M
EC50 (Rattus norvegicus [3]; Rattus norvegicus, Aorta): 0.0557 µM
% NO2- [4]: 58.5 M/M
Compound: CN(C)CCSc1c(S(=O)(=O)c2ccccc2)no[n+]1[O-]

% NO2- [1]: 0 M/M
EC50 (Rattus norvegicus [2]; Rattus norvegicus, Aorta): 11.5 µM
EC50 (Rattus norvegicus [3]; Rattus norvegicus, Aorta): 1.55 µM
% NO2- [4]: 35 M/M
Compound: CN(C)CCSc1c(-c2ccccc2)no[n+]1[O-]

% NO2- [1]: 0 M/M
EC50 (Rattus norvegicus [2]; Rattus norvegicus, Aorta): 68 µM
EC50 (Rattus norvegicus [3]; Rattus norvegicus, Aorta): 7.35 µM
% NO2- [4]: 3.9 M/M
Compound: CN(C)CCOc1no[n+]([O-])c1-c1ccccc1

% NO2- [1]: 0 M/M
EC50 (Rattus norvegicus [2]; Rattus norvegicus, Aorta): 124 µM
EC50 (Rattus norvegicus [3]; Rattus norvegicus, Aorta): 14.3 µM
% NO2- [4]: 3.9 M/M
Compound: CN(C)CCCOc1no[n+]([O-])c1-c1ccccc1

% NO2- [1]: 0 M/M
EC50 (Rattus norvegicus [2]; Rattus norvegicus, Aorta): 1.01 µM
% NO2- [5]: 33 M/M
EC50 (Rattus norvegicus [3]; Rattus norvegicus, Aorta): 0.0826 µM
% NO2- [4]: 36.3 M/M
Compound: CN(C)CCS(=O)(=O)c1c(-c2ccccc2)no[n+]1[O-]

% NO2- [1]: 0 M/M
EC50 (Rattus norvegicus [2]; Rattus norvegicus, Aorta): 124 µM
EC50 (Rattus norvegicus [3]; Rattus norvegicus, Aorta): 48.1 µM
% NO2- [4]: 2.9 M/M
Compound: CN(C)CCSc1no[n+]([O-])c1-c1ccccc1

% NO2- [1]: 6.3 M/M
EC50 (Rattus norvegicus [2]; Rattus norvegicus, Aorta): 2.22 µM
% NO2- [5]: 97 M/M
EC50 (Rattus norvegicus [3]; Rattus norvegicus, Aorta): 1.23 µM
% NO2- [4]: 62.9 M/M
Compound: CN(C)CCOc1c(-c2ccccc2)no[n+]1[O-]

% NO2- [1]: 0 M/M
EC50 (Rattus norvegicus [2]; Rattus norvegicus, Aorta): 0.35 µM
EC50 (Rattus norvegicus [3]; Rattus norvegicus, Aorta): 0.052 µM
% NO2- [4]: 27.9 M/M
Compound: CN(C)CCSc1no[n+]([O-])c1S(=O)(=O)c1ccccc1
